# Data taken from ChEMBL document CHEMBL2176948 (J Med Chem, 2012).
# The source made the active and inactive calls. No cut-off for these calls is given here.
# Key:
# MDA-MB-231 = assay: Cytotoxicity against human MDA-MB-231 cells after 96 hrs by MTT assay; assay type: functional, cell-based; settings: MDA-MB-231, 96 h
# Procedure, shortened: (§1)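 Cells were grown in RPMI 1640 with 1 mM sodium pyruvate, 2 mM L-glutamine and 10% FBS. They were seeded at 1 × 10⁴ cells/mL and left overnight at 37 °C in 5% CO₂. Medium was then replaced with a broad concentration range of compound diluted from DMSO (final DMSO ≤0.1%). After 96 h exposure, growth was read by MTT.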
# DLD-1 [1] = assay: Cytotoxicity against human DLD1 cells after 96 hrs by MTT assay; assay type: functional, cell-based; settings: DLD-1, 96 h; procedure, shortened: as §1
# HT-29 [2] = assay: Cytotoxicity against human HT-29 cells after 96 hrs by MTT assay; assay type: functional, cell-based; settings: HT-29, 96 h; procedure, shortened: as §1
# [3] = Cytotoxicity against human A2780AD cells expressing p-gp after 96 hrs by MTT assay; assay type: functional, cell-based; settings: A2780 ADR
# Procedure, shortened: (§2)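 Cells were seeded at 1 × 10⁴ cells/mL in 96-well format and incubated overnight at 37 °C in 5% CO₂. Medium was replaced with serial compound dilutions from DMSO stocks in complete medium (final DMSO ≤0.1%). Chemosensitivity was read by MTT after 96 h.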
# [4] = test system: A2780 (human ovarian carcinoma); assay: Cytotoxicity against human A2780 cells after 96 hrs by MTT assay; settings: A2780, 96 h
# HT-29 [5] = assay: Cell cycle arrest in human HT-29 cells assessed as accumulation at G2/M phase at 40 nM after 48 hrs by FACS analysis; assay type: functional
# HT-29 [6] = assay: Induction of ABCB1 mRNA expression in human HT-29 cells at 1/10 IC50 to IC50 after 96 hrs by RT-PCR analysis; assay type: functional, cell-based
# Procedure, shortened: (§3)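 HT29 and DLD-1 cells were seeded at 5 × 10⁵ cells/dish, incubated overnight, then treated for 96 h. Total RNA was isolated, and ABCB1 and ABCG2 mRNA were measured by quantitative RT-PCR. Fold induction is target/PPIA signal relative to the control ratio, from three independent PCR analyses. Statistics: paired two-tailed t test with two-way ANOVA and Bonferroni correction.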
# HT-29 [7] = assay: Induction of ABCG2 mRNA expression in human HT-29 cells at 1/10 IC50 to IC50 after 96 hrs by RT-PCR analysis; assay type: functional, cell-based; procedure, shortened: as §3
# DLD-1 [8] = assay: Induction of ABCB1 mRNA expression in human DLD1 cells at 1/10 IC50 to IC50 after 96 hrs by RT-PCR analysis; assay type: functional, cell-based; procedure, shortened: as §3
# HeLa [9] = assay: Cytotoxicity against human HeLa cells expressing class 3 tubulin after 96 hrs by MTT assay; assay type: functional, cell-based
# Procedure, shortened: (§4)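 Parental HeLa cells and a transfected class III β-tubulin-overexpressing variant were seeded at 1 × 10⁴ cells/mL and held overnight at 37 °C, 5% CO₂. Compounds in DMSO were diluted in complete medium over a broad range (final DMSO ≤0.1%) and exposed for 96 h. Read-out was MTT. IC50 is the mean ± standard error of at least four independent assays.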
# DLD-1 [10] = assay: Induction of ABCG2 mRNA expression in human DLD1 cells at 1/10 IC50 to IC50 after 96 hrs by RT-PCR analysis; assay type: functional, cell-based; procedure, shortened: as §3
# HT-29 [11] = assay: Cell cycle arrest in human HT-29 cells assessed as accumulation at G2/M phase at 40 nM after 24 hrs by FACS analysis; assay type: functional
# HeLa [12] = assay: Cytotoxicity against human HeLa cells after 96 hrs by MTT assay; assay type: functional, cell-based; procedure, shortened: as §4
# A2780 ADR = assay: Effect on ABCB1 level in human A2780AD cells expressing p-gp; assay type: functional, cell-based
# Liver = assay: Metabolic stability of the compound in mouse liver homogenates at 100 uM after 2 hrs; assay type: ADME, tissue-based; settings: tissue homogenate
# HT-29 [13] = assay: Induction of microtubule disruption in human HT-29 cells assessed as change […] cell morphology and cytoskeletal organization after 24 hrs by immunostaining; assay type: cell-based
# Procedure, shortened: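 HT29 cells on glass coverslips were allowed to adhere for 24 h, then exposed to 5, 50 and 500 nM for 24 h. Cells were fixed in methanol at −20 °C for 30 min and stained with mouse anti-α-tubulin (1:500, 30 min, rt), then TRITC anti-mouse IgG (1:50, 30 min). Images were taken by confocal microscopy and compared with untreated cells.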
# A549 = assay: Cytotoxicity against human A549 cells after 96 hrs by MTT assay in presence of fumitremorgin-C; assay type: functional, cell-based; procedure, shortened: as §2
structure (smiles),measurement,setting,value
COc1cc2c(c(OC)c1OC)-c1ccc(OC)c(=O)cc1[C@@H](NCc1cc(F)c(F)c(F)c1)CC2,IC50,MDA-MB-231,92.2 nM
same,IC50,DLD-1 [1],36.2 nM
same,IC50,HT-29 [2],64.5 nM
CC(=O)O[C@H]1C(=O)[C@@]2(C)[C@H]([C@H](OC(=O)c3ccccc3)[C@]3(O)C[C@H](OC(=O)[C@H](O)[C@@H](NC(=O)c4ccccc4)c4ccccc4)C(C)=C1C3(C)C)[C@]1(OC(C)=O)CO[C@@H]1C[C@@H]2O [PACLITAXEL],IC50,[3],> 1000 nM
same,IC50,[4],1.1 nM
COc1cc2c(c(OC)c1OC)-c1ccc(OC)c(=O)cc1[C@@H](NCc1cc(F)cc(F)c1)CC2,IC50,MDA-MB-231,523 nM
same,IC50,DLD-1 [1],35.2 nM
same,IC50,HT-29 [2],52 nM
COc1cc2c(c(OC)c1OC)-c1ccc(OC)c(=O)cc1[C@@H](NCc1cccc(F)c1)CC2,IC50,MDA-MB-231,89.1 nM
same,IC50,DLD-1 [1],51.6 nM
same,IC50,HT-29 [2],63.4 nM
COc1cc2c(c(OC)c1OC)-c1ccc(OC)c(=O)cc1[C@@H](NCc1ccc(F)cc1)CC2,IC50,DLD-1 [1],11.4 nM
COc1cc2c(c(OC)c1OC)-c1ccc(OC)c(=O)cc1[C@@H](NC(C)=O)CC2 [COLCHICINE],IC50,[3],16.8 nM
same,Activity,HT-29 [5],Active
same,Activity,HT-29 [6],Active
same,Activity,HT-29 [7],Active
same,IC50,MDA-MB-231,37 nM
same,Activity,DLD-1 [8],inactive
same,IC50,[4],6.7 nM
same,IC50,DLD-1 [1],15.6 nM
same,IC50,HeLa [9],9.7 nM
same,IC50,HT-29 [2],69.2 nM
same,Activity,DLD-1 [10],inactive
same,Activity,HT-29 [11],Active
same,IC50,HeLa [12],8.2 nM
COc1cc2c(c(OC)c1OC)-c1ccc(OC)c(=O)cc1[C@@H](NCc1ccc(I)cc1)CC2,IC50,DLD-1 [1],35.9 nM
COc1cc2c(c(OC)c1OC)-c1ccc(OC)c(=O)cc1[C@@H](NCc1cccc(F)c1F)CC2,IC50,MDA-MB-231,86 nM
same,IC50,DLD-1 [1],4.67 nM
same,IC50,HT-29 [2],7.43 nM
COc1ccc(CN[C@H]2CCc3cc(OC)c(OC)c(OC)c3-c3ccc(OC)c(=O)cc32)cc1,IC50,MDA-MB-231,93 nM
same,IC50,DLD-1 [1],15.7 nM
same,IC50,HT-29 [2],51 nM
COc1cc2c(c(OC)c1OC)-c1ccc(OC)c(=O)cc1[C@@H](NCc1ccc(F)c(F)c1)CC2,IC50,[3],17.2 nM
same,Activity,HT-29 [5],91.2%
same,Activity,HT-29 [6],Active
same,Activity,A2780 ADR,inactive
same,Activity,HT-29 [7],Active
same,IC50,MDA-MB-231,16 nM
same,Activity,DLD-1 [8],inactive
same,Stability,Liver,Stable
same,Activity,HT-29 [13],Dose-dependent effect
same,IC50,[4],18.8 nM
same,IC50,DLD-1 [1],1.61 nM
same,IC50,HeLa [9],14.1 nM
same,IC50,HT-29 [2],4.3 nM
same,Activity,DLD-1 [10],inactive
same,Activity,HT-29 [11],92.5%
same,Activity,A549,Active
same,IC50,HeLa [12],25.3 nM
COc1cc2c(c(OC)c1OC)-c1ccc(OC)c(=O)cc1[C@@H](NCc1ccc(Br)cc1)CC2,IC50,DLD-1 [1],31.2 nM
COc1cc2c(c(OC)c1OC)-c1ccc(OC)c(=O)cc1[C@@H](NCc1ccc(Cl)cc1)CC2,IC50,DLD-1 [1],32.6 nM
